Experimental data taken from ChEMBL document CHEMBL4402611, “Phenyl(thio)phosphon(amid)ate Benzenesulfonamides as Potent and Selective Inhibitors of Human Carbonic Anhydrases II and VII Counteract Allodynia in a Mouse Model of Oxaliplatin-Induced Neuropathy” (J Med Chem, 2020).
pKi: −log10 of the molar value. Active and inactive are the calls of the source.

Experiments:
Carbonic anhydrase 2 = Carbonic anhydrase 2 (Homo sapiens, UniProt P00918); assay: Inhibition of human recombinant carbonic anhydrase 2 preincubated with enzyme for 1 hr prior to testing by phenol red-based stopped-flow CO2 hydration assay
Carbonic anhydrase 9 = Carbonic anhydrase 9 (Homo sapiens, UniProt Q16790); assay: Inhibition of human recombinant carbonic anhydrase 9 preincubated with enzyme for 1 hr prior to testing by phenol red-based stopped-flow CO2 hydration assay; type: single protein
Carbonic anhydrase 12 = Carbonic anhydrase 12 (Homo sapiens, UniProt O43570); assay: Inhibition of human recombinant carbonic anhydrase 12 preincubated with enzyme for 1 hr prior to testing by phenol red-based stopped-flow CO2 hydration assay
Carbonic anhydrase 12, sequence (O43570 whole entry): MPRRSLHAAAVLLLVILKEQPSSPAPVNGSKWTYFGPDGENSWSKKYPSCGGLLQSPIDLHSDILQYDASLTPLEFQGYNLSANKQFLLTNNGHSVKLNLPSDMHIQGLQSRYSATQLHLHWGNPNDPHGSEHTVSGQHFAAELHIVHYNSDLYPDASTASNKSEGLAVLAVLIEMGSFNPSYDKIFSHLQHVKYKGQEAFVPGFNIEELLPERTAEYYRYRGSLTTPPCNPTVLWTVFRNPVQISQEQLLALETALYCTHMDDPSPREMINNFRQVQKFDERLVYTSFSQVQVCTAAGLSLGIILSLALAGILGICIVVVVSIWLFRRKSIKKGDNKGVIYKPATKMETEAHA

Carbonic anhydrase 1 = Carbonic anhydrase 1 (Homo sapiens, UniProt P00915); assay: Inhibition of human recombinant carbonic anhydrase 1 preincubated with enzyme for 1 hr prior to testing by phenol red-based stopped-flow CO2 hydration assay
Carbonic anhydrase 1, sequence (P00915 whole entry): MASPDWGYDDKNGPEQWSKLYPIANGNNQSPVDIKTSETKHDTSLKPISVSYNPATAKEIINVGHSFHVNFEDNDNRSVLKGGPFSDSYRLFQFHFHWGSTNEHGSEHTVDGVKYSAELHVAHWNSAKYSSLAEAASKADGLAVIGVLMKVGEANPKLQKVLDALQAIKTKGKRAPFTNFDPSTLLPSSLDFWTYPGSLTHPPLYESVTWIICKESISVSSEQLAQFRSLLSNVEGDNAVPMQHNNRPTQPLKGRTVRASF

[1] = target: Carbonic anhydrase 5B, mitochondrial (Homo sapiens, UniProt Q9Y2D0); assay: Inhibition of human recombinant carbonic anhydrase 5B preincubated with enzyme for 1 hr prior to testing by phenol red-based stopped-flow CO2 hydration assay
Carbonic anhydrase 5B, mitochondrial, sequence (Q9Y2D0 whole entry): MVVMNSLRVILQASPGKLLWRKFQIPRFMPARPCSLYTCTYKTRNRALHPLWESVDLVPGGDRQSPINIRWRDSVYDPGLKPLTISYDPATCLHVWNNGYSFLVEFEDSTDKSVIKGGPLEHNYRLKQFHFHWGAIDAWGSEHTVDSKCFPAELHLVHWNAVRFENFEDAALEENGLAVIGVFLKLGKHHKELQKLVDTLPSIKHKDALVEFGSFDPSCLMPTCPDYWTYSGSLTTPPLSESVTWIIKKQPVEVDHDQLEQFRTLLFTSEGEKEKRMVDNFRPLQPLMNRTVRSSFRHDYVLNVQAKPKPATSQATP

Carbonic anhydrase 4 = Carbonic anhydrase 4 (Homo sapiens, UniProt P22748); assay: Inhibition of human recombinant carbonic anhydrase 4 preincubated with enzyme for 1 hr prior to testing by phenol red-based stopped-flow CO2 hydration assay
Carbonic anhydrase 4, sequence (P22748 whole entry): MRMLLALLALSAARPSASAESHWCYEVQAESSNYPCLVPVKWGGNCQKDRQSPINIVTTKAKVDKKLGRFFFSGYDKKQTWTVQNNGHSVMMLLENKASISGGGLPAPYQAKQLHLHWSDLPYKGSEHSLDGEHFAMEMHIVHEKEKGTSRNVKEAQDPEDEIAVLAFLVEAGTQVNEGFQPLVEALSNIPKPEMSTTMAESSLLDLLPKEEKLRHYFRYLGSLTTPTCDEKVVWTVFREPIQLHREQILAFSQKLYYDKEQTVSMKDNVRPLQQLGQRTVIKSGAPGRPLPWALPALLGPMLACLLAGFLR

Carbonic anhydrase 7 = Carbonic anhydrase 7 (Homo sapiens, UniProt P43166); assay: Inhibition of human recombinant carbonic anhydrase 7 preincubated with enzyme for 1 hr prior to testing by phenol red-based stopped-flow CO2 hydration assay
Carbonic anhydrase 7, sequence (P43166 whole entry): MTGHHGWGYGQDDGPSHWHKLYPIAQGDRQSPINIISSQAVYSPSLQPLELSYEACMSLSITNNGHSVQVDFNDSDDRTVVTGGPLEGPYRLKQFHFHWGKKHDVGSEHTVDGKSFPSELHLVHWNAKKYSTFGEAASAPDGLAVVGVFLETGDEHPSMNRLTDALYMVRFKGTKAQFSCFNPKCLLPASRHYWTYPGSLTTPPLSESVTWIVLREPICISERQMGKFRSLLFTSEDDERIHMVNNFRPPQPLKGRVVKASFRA

[2] = target: Carbonic anhydrase 5A, mitochondrial (Homo sapiens, UniProt P35218); assay: Inhibition of human recombinant carbonic anhydrase 5A preincubated with enzyme for 1 hr prior to testing by phenol red-based stopped-flow CO2 hydration assay
Carbonic anhydrase 5A, mitochondrial, sequence (P35218 whole entry): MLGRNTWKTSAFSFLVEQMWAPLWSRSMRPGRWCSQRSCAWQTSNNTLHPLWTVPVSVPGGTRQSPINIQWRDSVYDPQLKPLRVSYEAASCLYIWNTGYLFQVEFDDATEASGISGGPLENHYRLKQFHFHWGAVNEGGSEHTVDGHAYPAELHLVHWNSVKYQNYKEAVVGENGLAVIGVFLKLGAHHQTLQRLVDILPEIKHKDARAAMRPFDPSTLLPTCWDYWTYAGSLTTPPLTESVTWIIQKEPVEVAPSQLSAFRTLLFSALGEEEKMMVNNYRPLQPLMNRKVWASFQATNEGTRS

[3] = Stability of compound in human plasma measured up to 120 mins by LC-MS/MS analysis; type: ADME, cell-free; details: 2 h
Procedure, shortened: (§1)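 Analyte (1 μM final) incubated at 37 °C in PBS, 10 mM HCl (pH 2) or human plasma. Sampling at 0, 30, 60 and 120 min, each in triplicate. Samples were quenched with acetonitrile containing verapamil internal standard, centrifuged and diluted. Read-out was LC–MS/MS with positive ESI and MRM on a PFP column.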

[4] = Stability of compound in PBS buffer measured up to 120 mins by LC-MS/MS analysis; type: physicochemical; details: 2 h; procedure, shortened: as §1
Mus musculus [5] = assay: Antinociceptive activity in orally dosed CD-1 albino mouse model of oxaliplatin-induced neuropathic pain assessed as decrease in pain-related behaviour measured as licking latency treated on day 15 post oxaliplatin treatment and measured after 15 to 60 mins post dose by cold plate test; type: functional, organism-based
Procedure, shortened: (§2)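 Male CD-1 mice (22–25 g) given oxaliplatin 2.4 mg kg–1 i.p. in 5% glucose on days 1–2, 5–9 and 12–14 (10 injections). On day 15, compounds were suspended in 1% CMC and given once orally. Cold plate held at 4 °C; latency to first hind-paw licking recorded, 30 s cutoff. Readings taken before dosing and at 15, 30, 45 and 60 min after. 12 mice per group over two sets, observers blinded.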

[6] = Stability of compound in aqueous HCl solution at pH 2 measured up to 120 mins by LC-MS/MS analysis; type: physicochemical; details: buffer, pH 2, 2 h; procedure, shortened: as §1
Mus musculus [7] = assay: Antinociceptive activity in CD-1 albino mouse model of oxaliplatin-induced neuropathic pain assessed as decrease in pain-related behaviour measured as licking latency at 100 mg/kg, po treated on day 15 post oxaliplatin treatment and measured after 30 to 45 mins post dose by cold plate test; type: functional, organism-based; procedure, shortened: as §2
Mus musculus [8] = assay: Antinociceptive activity in CD-1 albino mouse model of oxaliplatin-induced neuropathic pain assessed as decrease in pain-related behaviour measured as licking latency at 50 mg/kg, po treated on day 15 post oxaliplatin treatment and measured after 15 to 45 mins post dose by cold plate test; type: functional, organism-based; procedure, shortened: as §2
Mus musculus [9] = assay: Antinociceptive activity in CD-1 albino mouse model of oxaliplatin-induced neuropathic pain assessed as decrease in pain-related behaviour measured as licking latency at 10 to 100 mg/kg, po treated on day 15 post oxaliplatin treatment and measured after 15 to 30 mins post dose by cold plate test; type: functional, organism-based; procedure, shortened: as §2
Mus musculus [10] = assay: (§3) Antinociceptive activity in CD-1 albino mouse model of oxaliplatin-induced neuropathic pain assessed as decrease in pain-related behaviour measured as licking latency at 100 mg/kg, po treated on day 15 post oxaliplatin treatment and measured after 30 mins post dose by cold plate test; type: functional, organism-based; procedure, shortened: as §2
[11] = Solubility of compound in water; type: physicochemical; details: buffer
[12] = Stability of compound in aqueous HCl solution assessed as half life at pH 2 measured up to 120 mins by LC-MS/MS analysis; type: physicochemical; details: buffer, pH 2, 2 h
Procedure, shortened: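 Analyte (1 μM final) incubated at 37 °C in 10 mM aqueous HCl (pH 2), sampled in triplicate at 0, 30, 60 and 120 min. Quenched with acetonitrile containing verapamil internal standard, then quantified by LC–MS/MS with positive-ion MRM. Half-life taken from the degradation profile.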

Mus musculus [13] = assay: as §3, with “15” for “30”, “test (reference value: 18.1 +/- 0.3 sec)” for “test”; type: functional
Mus musculus [14] = assay: Antinociceptive activity in orally dosed CD-1 albino mouse model of oxaliplatin-induced neuropathic pain assessed as decrease in pain-related behaviour measured as licking latency treated on day 15 post oxaliplatin treatment and measured upto 45 mins post dose by cold plate test; type: functional, organism-based; procedure, shortened: as §2

SMILES	pKi (Carbonic anhydrase 2)	pKi (Carbonic anhydrase 9)	pKi (Carbonic anhydrase 12)	pKi (Carbonic anhydrase 1)	pKi [1]	pKi (Carbonic anhydrase 4)	pKi (Carbonic anhydrase 7)	pKi [2]	Stability [3]	Stability [4]	Activity (Mus musculus [5])	Stability [6]	Activity (Mus musculus [7])	Activity (Mus musculus [8])	Activity (Mus musculus [9])	Activity (Mus musculus [10])	solubility [11]	Stability [12]	Time (Mus musculus [13]) [s]	Activity (Mus musculus [14])
NS(=O)(=O)c1ccc(OP(=O)(Oc2ccccc2)c2ccccc2)cc1 (racemic)	7.82	7.88	7.61	6.01	7.64	5.58	7.50	6.33	–	–	–	–	–	–	–	–	–	–	–	–
C#CCOP(=O)(Oc1ccc(S(N)(=O)=O)cc1)c1ccccc1 (racemic)	8.44	–	7.57	6.38	7.42	5.88	7.91	7.09	Stable	Stable	Dose-dependent effect	Stable	Active	–	–	–	–	–	–	–
C#CCO[P@@](=O)(Oc1ccc(S(N)(=O)=O)cc1)c1ccccc1	7.25	–	7.31	6.44	7.18	5.70	7.15	7.18	–	–	–	–	–	inactive	–	–	–	–	–	–
NS(=O)(=O)c1ccc(OP(=O)(Sc2ccccc2)c2ccccc2)cc1 (racemic)	7.46	8.18	7.41	5.79	7.54	5.58	7.80	6.42	–	–	–	–	–	–	–	–	–	–	–	–
NS(=O)(=O)c1ccc(OP(=O)(Nc2ccccc2)c2ccccc2)cc1 (racemic)	8.62	7.71	7.68	6.09	7.62	6.07	8.26	6.73	Stable	Stable	–	Stable	–	–	Active	–	–	–	–	–
COP(=O)(Oc1ccc(S(N)(=O)=O)cc1)c1ccccc1 (racemic)	7.94	7.79	7.33	6.31	7.61	6.59	7.44	7.29	–	–	–	–	–	–	–	–	–	–	–	–
C#CCO[P@](=O)(Oc1ccc(S(N)(=O)=O)cc1)c1ccccc1	9.11	–	7.76	6.25	7.72	6.13	8.96	6.97	–	–	–	–	–	Active	–	–	–	–	–	–
CCN(CC)P(=O)(Oc1ccc(S(N)(=O)=O)cc1)c1ccccc1 (racemic)	7.76	7.71	7.33	6.28	7.31	6.43	7.87	6.97	–	–	–	–	–	–	–	–	–	–	–	–
CCCCCCCCCCCCSP(=O)(Oc1ccc(S(N)(=O)=O)cc1)c1ccccc1 (racemic)	6.63	7.29	7.32	5.08	6.65	5.38	7.00	6.19	–	–	–	–	–	–	–	–	–	–	–	–
NS(=O)(=O)c1ccc(OP(=O)(c2ccccc2)N2CCOCC2)cc1 (racemic)	8.10	7.95	7.56	6.50	7.56	6.92	7.52	7.36	–	–	–	–	–	–	–	–	–	–	–	–
CCCNP(=O)(Oc1ccc(S(N)(=O)=O)cc1)c1ccccc1 (racemic)	7.58	8.49	7.76	6.12	7.47	5.82	7.68	7.07	–	–	–	–	–	–	–	–	–	–	–	–
NS(=O)(=O)c1ccc(OP(=O)(Oc2ccc(S(N)(=O)=O)cc2)c2ccccc2)cc1	8.49	7.71	7.77	6.17	7.82	6.44	8.11	6.55	Stable	Stable	–	Stable	–	–	–	Active	Insoluble	–	–	–
NS(=O)(=O)c1ccc(OP(=O)(c2ccccc2)N2CCCC2)cc1 (racemic)	8.77	7.54	7.24	6.62	7.59	6.51	8.03	7.11	Stable	Stable	–	–	–	–	–	–	–	Unstable	–	–
CN1CCN(P(=O)(Oc2ccc(S(N)(=O)=O)cc2)c2ccccc2)CC1 (racemic)	8.04	7.21	7.60	6.41	7.33	7.11	7.77	6.78	Stable	Stable	–	Stable	–	–	Active	–	Soluble	–	–	–
NS(=O)(=O)c1ccc(OP(=O)(NCc2ccccc2)c2ccccc2)cc1 (racemic)	7.28	8.59	7.71	5.77	7.16	6.19	7.81	7.23	–	–	–	–	–	–	–	–	–	–	–	–
CC(=O)Nc1nnc(S(N)(=O)=O)s1 [ACETAZOLAMIDE]	–	–	–	–	–	–	–	–	–	–	–	–	–	–	–	–	–	–	15.8	–
COCCOP(=O)(Oc1ccc(S(N)(=O)=O)cc1)c1ccccc1 (racemic)	7.55	7.92	7.45	6.11	7.17	5.78	7.60	7.23	–	–	–	–	–	–	–	–	–	–	–	–
NS(=O)(=O)c1ccc(OP(=O)(SCc2ccccc2)c2ccccc2)cc1 (racemic)	7.19	7.60	7.67	5.49	7.23	5.35	7.12	6.82	–	–	–	–	–	–	–	–	–	–	–	–
NP(=O)(Oc1ccc(S(N)(=O)=O)cc1)c1ccccc1 (racemic)	7.75	7.68	7.81	6.71	7.90	6.53	7.72	7.38	–	–	–	–	–	–	–	–	–	–	–	–
CC(C)OP(=O)(Oc1ccc(S(N)(=O)=O)cc1)c1ccccc1 (racemic)	7.89	7.76	7.38	6.51	7.70	5.92	8.21	7.00	Stable	Stable	–	Stable	–	–	–	–	–	–	–	Dose-dependent effect
CCOP(=O)(Oc1ccc(S(N)(=O)=O)cc1)c1ccccc1 (racemic)	7.44	7.73	7.65	6.40	7.40	6.37	7.42	6.85	–	–	–	–	–	–	–	–	–	–	–	–
CCSP(=O)(Oc1ccc(S(N)(=O)=O)cc1)c1ccccc1 (racemic)	7.52	7.57	7.47	6.14	7.01	5.86	7.38	7.03	–	–	–	–	–	–	–	–	–	–	–	–
NS(=O)(=O)c1ccc(OP(=O)(O)c2ccccc2)cc1	7.42	7.58	7.51	6.71	7.28	6.66	7.79	7.12	–	–	–	–	–	–	–	–	–	–	–	–
